Data published in ChEMBL document CHEMBL4184319, “Fluorescent-Labeled Selective Adenosine A2B Receptor Antagonist Enables Competition Binding Assay by Flow Cytometry” (J Med Chem, 2018).

Experiments:
Adenosine receptor A2a [1] = molecular target: Adenosine receptor A2a (Rattus norvegicus, UniProt P30543); test: Displacement of [3H]MSX-2 from adenosine A2A receptor in rat brain striatal membranes after 30 mins by liquid scintillation counting method; type: cell membranes, Striatum, Membrane
How it was run: (§1)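 [³H]MSX-2 (1 nM) used with rat striatal or human A2A-HEK membranes, 30 min at rt. Membranes pre-incubated 10-15 min with ADA 0.12 IU/mL. DMSO 2.5 % final. GF/B filtration, then scintillation counting. Curves used 6-7 concentrations over 3 log units. At least three experiments, in duplicate (human) or triplicate (rat).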

Adenosine receptor A1 [2] = molecular target: T1, Adenosine receptor A1 (Rattus norvegicus, UniProt P25099); test: Displacement of [3H]CCPA from adenosine A1 receptor in rat brain cortical membranes after 90 mins by liquid scintillation counting method; type: cell membranes
T1 sequence (P25099 whole entry): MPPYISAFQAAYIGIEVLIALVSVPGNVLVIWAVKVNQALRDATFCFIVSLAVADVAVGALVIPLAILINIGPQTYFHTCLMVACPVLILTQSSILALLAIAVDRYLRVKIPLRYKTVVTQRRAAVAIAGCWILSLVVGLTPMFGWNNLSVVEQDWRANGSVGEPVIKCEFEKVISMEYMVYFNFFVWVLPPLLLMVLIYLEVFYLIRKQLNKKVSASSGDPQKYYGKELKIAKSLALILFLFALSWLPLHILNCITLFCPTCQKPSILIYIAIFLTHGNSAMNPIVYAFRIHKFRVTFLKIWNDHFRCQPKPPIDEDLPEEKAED
How it was run: (§2)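 [³H]CCPA (1 nM) used with rat brain cortical or human A1-CHO membranes, 90 min at rt. Membranes pre-incubated 10-15 min with ADA 0.12 IU/mL. Nonspecific binding defined with 10 µM CADO. Compounds dissolved in DMSO, 2.5 % final. Filtration on GF/B filters with ice-cold Tris-HCl washes, then scintillation counting. Curves used 6-7 concentrations spanning 3 log units. At least three experiments, in duplicate (human) or triplicate (rat).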

[3] = Selectivity ratio of Ki for adenosine A2A receptor in rat brain striatal membranes to Ki for recombinant human adenosine A2B receptor expressed in CHO cell membranes; type: cell-based
Adenosine receptor A3 = molecular target: T2, Adenosine receptor A3 (Homo sapiens, UniProt P0DMS8); test: Displacement of [3H]PSB-11 from recombinant human adenosine A3 receptor expressed in CHO cell membranes after 45 mins by liquid scintillation counting method
T2 sequence (P0DMS8 whole entry): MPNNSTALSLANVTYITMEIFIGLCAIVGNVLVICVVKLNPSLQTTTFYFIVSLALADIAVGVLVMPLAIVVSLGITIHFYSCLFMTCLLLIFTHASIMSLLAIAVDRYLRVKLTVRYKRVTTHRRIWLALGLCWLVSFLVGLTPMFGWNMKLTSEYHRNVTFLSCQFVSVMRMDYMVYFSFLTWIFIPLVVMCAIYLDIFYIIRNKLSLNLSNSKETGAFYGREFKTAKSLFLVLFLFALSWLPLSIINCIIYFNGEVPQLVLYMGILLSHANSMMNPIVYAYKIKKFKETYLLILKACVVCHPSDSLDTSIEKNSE
How it was run: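 Human A3-CHO membranes incubated with [³H]PSB-11 (1 nM) for 45 min at rt, after 10-15 min pre-incubation with ADA 0.12 IU/mL. Nonspecific binding defined with 100 µM R-PIA. DMSO 2.5 % final. GF/B filtration, then scintillation counting. Curves used 6-7 concentrations over 3 log units. At least three experiments in duplicate.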

Adenosine receptor A2b [4] = molecular target: T3, Adenosine receptor A2b (Homo sapiens, UniProt P29275); test: Displacement of [3H]PSB-603 from recombinant human adenosine A2B receptor expressed in CHO cell membranes after 75 mins by liquid scintillation counting method
T3 sequence (P29275 whole entry): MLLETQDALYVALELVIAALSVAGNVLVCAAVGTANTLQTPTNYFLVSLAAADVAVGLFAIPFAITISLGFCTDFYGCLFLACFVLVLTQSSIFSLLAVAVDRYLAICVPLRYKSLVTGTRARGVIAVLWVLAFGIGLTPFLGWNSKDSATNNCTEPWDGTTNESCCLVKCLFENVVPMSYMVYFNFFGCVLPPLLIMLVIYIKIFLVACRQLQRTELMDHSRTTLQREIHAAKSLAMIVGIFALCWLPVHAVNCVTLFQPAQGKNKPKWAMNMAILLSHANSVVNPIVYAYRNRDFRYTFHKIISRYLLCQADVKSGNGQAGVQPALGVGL
How it was run: (§3)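 [³H]PSB-603 (0.3 nM) used with CHO membranes expressing human, mouse or rat A2BAR, 75 min at rt. Membranes pre-incubated 10-15 min with ADA 0.12 IU/mL. Nonspecific binding defined with 10 µM DPCPX. DMSO 2.5 % final. Filtration on GF/B with ice-cold 50 mM Tris-HCl pH 7.4 containing 0.1 % BSA, then scintillation counting. Curves used 6-7 concentrations over 3 log units. At least three experiments.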

Adenosine receptor A2b [5] = molecular target: T3, Adenosine receptor A2b; test: Displacement of PSB-12105 from recombinant human adenosine A2B receptor expressed in CHO cell membranes preincubated for 30 mins followed by PSB-12105 addition measured after 20 mins by flow cytometric method; type: cell-based
How it was run: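 Live CHO-hA2B cells were pre-treated with ADA (2 U/mL, 2 h, 37°C), detached with 5 mM EDTA, and resuspended in HBSS with 2 U/mL ADA at 2.5×10^5 cells/well in 96-well format. Antagonists pre-incubated 30 min at 37°C, then fluorescent ligand (100 nM) added for 20 min at 37°C. 3-5 independent experiments in duplicate.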

Adenosine receptor A1 [6] = molecular target: T1, Adenosine receptor A1; test: Displacement of [3H]-ADAC from adenosine A1 receptor in rat cerebral cortex membranes after 120 mins by filter binding method; type: cell membranes, Membrane
Adenosine receptor A2b [7] = molecular target: T4, Adenosine receptor A2b (Mus musculus, UniProt Q60614); test: Displacement of [3H]PSB-603 from recombinant mouse adenosine A2B receptor expressed in CHO cell membranes after 75 mins by liquid scintillation counting method; how it was run: as §3
T4 sequence (Q60614 whole entry): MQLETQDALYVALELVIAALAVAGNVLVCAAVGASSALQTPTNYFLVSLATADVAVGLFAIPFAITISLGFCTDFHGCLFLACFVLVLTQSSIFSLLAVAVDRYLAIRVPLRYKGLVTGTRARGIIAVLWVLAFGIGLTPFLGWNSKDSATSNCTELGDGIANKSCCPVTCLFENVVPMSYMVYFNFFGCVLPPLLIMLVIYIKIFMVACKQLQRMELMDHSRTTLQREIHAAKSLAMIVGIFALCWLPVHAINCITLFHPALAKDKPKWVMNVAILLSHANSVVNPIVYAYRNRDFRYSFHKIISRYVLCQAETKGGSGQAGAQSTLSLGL

Adenosine receptor A2b [8] = molecular target: T3, Adenosine receptor A2b; test: Antagonist activity at recombinant human adenosine A2B receptor expressed in CHO cell membranes assessed as inhibition of NECA-induced cAMP accumulation preincubated for 1 hr followed by NECA induction measured after 5 mins in presence of [3H]cAMP and bovine cAMP-binding protein by liquid scintillation counting method; type: functional
How it was run: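 CHO cells stably expressing human A2BAR, pre-incubated with antagonist dilutions for 1 h at 37°C, then stimulated with NECA (10 µM final) for 5 min at 37°C. Reaction stopped with hot (90 °C) lysis solution (4 mM EDTA, 0.01 % Triton X100). cAMP quantified by radioactive competition with [³H]cAMP and bovine adrenal cAMP-binding protein. Response expressed as % of NECA response without antagonist. Means ± SEM, three independent experiments in duplicate.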

Adenosine receptor A2a [9] = molecular target: Adenosine receptor A2a (Homo sapiens, UniProt P29274); test: Displacement of [3H]MSX-2 from recombinant human adenosine A2A receptor expressed in HEK cell membranes after 30 mins by liquid scintillation counting method
Chain of Adenosine receptor A2a (Homo sapiens, UniProt P29274) (P29274 whole entry): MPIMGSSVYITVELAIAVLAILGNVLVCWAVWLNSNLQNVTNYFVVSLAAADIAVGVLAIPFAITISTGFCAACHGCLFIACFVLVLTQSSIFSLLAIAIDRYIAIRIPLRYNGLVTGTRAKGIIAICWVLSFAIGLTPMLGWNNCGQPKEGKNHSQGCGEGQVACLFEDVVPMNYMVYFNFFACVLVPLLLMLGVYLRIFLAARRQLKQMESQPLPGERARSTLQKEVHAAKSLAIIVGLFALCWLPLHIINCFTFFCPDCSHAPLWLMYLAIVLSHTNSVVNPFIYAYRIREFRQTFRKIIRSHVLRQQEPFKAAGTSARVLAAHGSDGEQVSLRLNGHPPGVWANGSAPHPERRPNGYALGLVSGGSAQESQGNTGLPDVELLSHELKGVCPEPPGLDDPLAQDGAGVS
How it was run: as §1, with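 “IU/mL. Nonspecific binding defined with 10 µM CGS15943.” for “IU/mL.”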

Homo sapiens = organism: Homo sapiens; test: Selectivity ratio of Ki for recombinant human adenosine A2A receptor expressed in HEK cell membranes to Ki for recombinant human adenosine A2B receptor expressed in CHO cell membranes; type: cell-based
Adenosine receptor A1 [10] = molecular target: T5, Adenosine receptor A1 (Homo sapiens, UniProt P30542); test: Displacement of [3H]CCPA from recombinant human adenosine A1 receptor expressed in CHO cell membranes after 90 mins by liquid scintillation counting method; how it was run: as §2
T5 sequence (P30542 whole entry): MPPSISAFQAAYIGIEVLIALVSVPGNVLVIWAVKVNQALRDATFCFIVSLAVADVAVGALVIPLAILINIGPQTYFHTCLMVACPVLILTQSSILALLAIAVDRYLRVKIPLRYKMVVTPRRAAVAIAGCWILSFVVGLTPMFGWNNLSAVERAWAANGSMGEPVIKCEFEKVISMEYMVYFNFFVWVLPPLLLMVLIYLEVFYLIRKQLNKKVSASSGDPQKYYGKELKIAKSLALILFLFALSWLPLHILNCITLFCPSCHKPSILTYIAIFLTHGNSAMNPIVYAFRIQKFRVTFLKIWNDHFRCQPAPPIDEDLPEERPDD

Chain of Adenosine receptor A2a (Rattus norvegicus, UniProt P30543) (P30543 whole entry): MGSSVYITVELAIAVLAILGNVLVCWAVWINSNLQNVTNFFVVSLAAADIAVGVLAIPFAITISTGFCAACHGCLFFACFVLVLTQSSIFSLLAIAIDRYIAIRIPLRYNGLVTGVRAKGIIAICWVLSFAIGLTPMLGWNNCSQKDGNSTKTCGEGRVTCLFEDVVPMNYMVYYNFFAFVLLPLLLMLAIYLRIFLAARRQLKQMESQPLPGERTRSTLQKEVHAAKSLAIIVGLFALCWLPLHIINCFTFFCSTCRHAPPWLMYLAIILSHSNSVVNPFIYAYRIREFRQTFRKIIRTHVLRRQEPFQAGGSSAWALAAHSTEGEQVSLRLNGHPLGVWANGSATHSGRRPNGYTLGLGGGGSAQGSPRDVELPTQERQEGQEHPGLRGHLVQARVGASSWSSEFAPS

Compound	Ki (Adenosine receptor A2a [1])	Ki (Adenosine receptor A1 [2])	Ratio Ki [3]	Ki (Adenosine receptor A3)	Ki (Adenosine receptor A2b [4])	also measured
CCCn1c(=O)[nH]c2nc(-c3ccc(OCC(=O)NCCCC4=C5C(C)=CC(C)=[N+]5[B-](F)(F)n5c(C)cc(C)c54)cc3)[nH]c2c1=O	2150 nM	168 nM	> 150	904 nM	11.6 nM	
CCCN1C(=O)N=C2N=C(c3ccc(S(=O)(=O)N4CCN(Cc5ccccc5)CC4)cc3)N=C2C1=O						IC50 (Adenosine receptor A2b [5]): 23.5 nM
O=C(Cc1ccc(NC(=O)Cc2ccc(Nc3ncnc4c3ncn4[C@@H]3O[C@H](CO)[C@@H](O)[C@H]3O)cc2)cc1)NCCNC(=S)Nc1ccc(-c2c3ccc(=O)cc-3oc3cc(O)ccc23)c(C(=O)O)c1						Ki (Adenosine receptor A1 [6]): 7.1 nM
Cn1c(=O)c2c(ncn2C)n(C)c1=O [CAFFEINE]						Ki (Adenosine receptor A2b [7]): 23000 nM
CCCN1C(=O)N=C2N=C(c3ccc(S(=O)(=O)N4CCN(Cc5ccc(Cl)cc5)CC4)cc3)N=C2C1=O						IC50 (Adenosine receptor A2b [5]): 1.06 nM
CCCn1c(=O)[nH]c2nc(-c3ccc(OCC(=O)NCCc4ccccc4)cc3)[nH]c2c1=O	> 10000 nM	7.85 nM	> 150	> 10000 nM	7.45 nM	IC50 (Adenosine receptor A2b [8]): 141 nM
CCCn1c(=O)[nH]c2nc(-c3ccc(OCC(=O)NCCCCCCCCCCC4=C5C(C)=CC(C)=[N+]5[B-](F)(F)n5c(C)cc(C)c54)cc3)[nH]c2c1=O	> 10000 nM	227 nM	> 150	≥ 10000 nM	7.82 nM	Ki (Adenosine receptor A2a [9]): 1600 nM; Ratio Ki (Homo sapiens): > 150; Ki (Adenosine receptor A1 [10]): > 10000 nM
